Measurements published in ChEMBL document CHEMBL4665726, “Development of a selective HDAC inhibitor aimed at reactivating the HIV latent reservoir” (Bioorg Med Chem Lett, 2020).

Experiments:
[1] = target: T1, Protein deacetylase HDAC6 (Homo sapiens, UniProt Q9UBN7); experiment: Inhibition of HDAC6 (unknown origin)
T1 sequence (Q9UBN7 whole entry): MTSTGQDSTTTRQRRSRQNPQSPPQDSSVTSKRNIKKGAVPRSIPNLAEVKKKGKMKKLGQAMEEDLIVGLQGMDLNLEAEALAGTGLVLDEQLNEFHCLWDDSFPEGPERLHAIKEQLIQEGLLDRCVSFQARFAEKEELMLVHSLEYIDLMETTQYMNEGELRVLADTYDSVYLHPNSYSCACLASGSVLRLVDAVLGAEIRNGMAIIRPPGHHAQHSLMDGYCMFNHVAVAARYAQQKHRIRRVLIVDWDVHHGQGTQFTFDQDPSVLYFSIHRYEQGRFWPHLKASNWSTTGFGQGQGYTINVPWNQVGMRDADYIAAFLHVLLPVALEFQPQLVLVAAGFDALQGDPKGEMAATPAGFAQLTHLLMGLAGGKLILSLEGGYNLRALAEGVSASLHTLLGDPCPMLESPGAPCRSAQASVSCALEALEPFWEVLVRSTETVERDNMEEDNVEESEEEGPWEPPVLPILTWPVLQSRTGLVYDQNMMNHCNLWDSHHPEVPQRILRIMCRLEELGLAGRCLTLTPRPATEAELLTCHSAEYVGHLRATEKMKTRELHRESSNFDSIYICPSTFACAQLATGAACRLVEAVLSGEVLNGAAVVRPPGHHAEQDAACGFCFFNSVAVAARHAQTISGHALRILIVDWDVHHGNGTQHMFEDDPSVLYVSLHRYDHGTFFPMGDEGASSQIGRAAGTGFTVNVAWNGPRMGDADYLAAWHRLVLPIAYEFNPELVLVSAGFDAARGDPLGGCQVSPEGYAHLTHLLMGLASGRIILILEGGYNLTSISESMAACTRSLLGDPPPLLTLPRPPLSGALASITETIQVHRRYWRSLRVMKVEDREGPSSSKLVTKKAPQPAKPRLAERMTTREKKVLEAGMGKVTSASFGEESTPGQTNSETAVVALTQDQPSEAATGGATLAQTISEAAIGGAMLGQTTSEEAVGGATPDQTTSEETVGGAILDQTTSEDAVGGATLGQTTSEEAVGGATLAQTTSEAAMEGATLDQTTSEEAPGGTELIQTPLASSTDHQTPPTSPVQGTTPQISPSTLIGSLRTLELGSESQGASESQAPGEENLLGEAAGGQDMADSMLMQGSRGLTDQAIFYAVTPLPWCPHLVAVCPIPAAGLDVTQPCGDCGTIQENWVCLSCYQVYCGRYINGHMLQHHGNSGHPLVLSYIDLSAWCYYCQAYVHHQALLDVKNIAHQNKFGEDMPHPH

Histone deacetylase 3 = Histone deacetylase 3 (Homo sapiens, UniProt O15379); experiment: Inhibition of HDAC3 (unknown origin)
Histone deacetylase 8 = target: T2, Histone deacetylase 8 (Homo sapiens, UniProt Q9BY41); experiment: Inhibition of HDAC8 (unknown origin)
T2 sequence (Q9BY41 whole entry): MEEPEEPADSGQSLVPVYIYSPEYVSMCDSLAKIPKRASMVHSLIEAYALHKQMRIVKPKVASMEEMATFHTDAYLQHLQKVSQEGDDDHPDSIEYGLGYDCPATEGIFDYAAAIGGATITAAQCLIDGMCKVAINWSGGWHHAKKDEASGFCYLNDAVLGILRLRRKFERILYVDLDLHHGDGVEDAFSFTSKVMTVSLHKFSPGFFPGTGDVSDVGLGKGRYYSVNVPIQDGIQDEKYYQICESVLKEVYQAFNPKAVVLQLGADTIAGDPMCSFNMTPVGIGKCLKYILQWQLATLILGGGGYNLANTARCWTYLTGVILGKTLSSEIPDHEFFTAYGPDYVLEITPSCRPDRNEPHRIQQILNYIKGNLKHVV

Histone deacetylase 1 = Histone deacetylase 1 (Homo sapiens, UniProt Q13547); experiment: Inhibition of HDAC1 (unknown origin)
Histone deacetylase 2 = Histone deacetylase 2 (Homo sapiens, UniProt Q92769); experiment: Inhibition of HDAC2 (unknown origin)
[2] = target: T3, Class 1 histone deacetylase (Homo sapiens, UniProt Q13547+O15379+Q92769+Q9BY41); experiment: Inhibition of Class 1 HDAC in VSV-G-pseudotyped HIV infected human 2C4 cell Jurkat model assessed as reactivation of HIV latency in presence of 5% NHS by fluorescent reporter gene assay
How it was run: (§1)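 Latently infected Jurkat 2C4 cells (HIV latency model) were tested for reactivation of silenced provirus in parallel at two normal human serum levels: 0.1% and 5%. The paired runs gauge the potency shift from plasma protein binding.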

[3] = target: T3, Class 1 histone deacetylase; experiment: Inhibition of Class 1 HDAC in VSV-G-pseudotyped HIV infected human 2C4 cell Jurkat model assessed as reactivation of HIV latency in presence of 0.1% NHS by fluorescent reporter gene assay; how it was run: as §1

Histone deacetylase 3, sequence (O15379 whole entry): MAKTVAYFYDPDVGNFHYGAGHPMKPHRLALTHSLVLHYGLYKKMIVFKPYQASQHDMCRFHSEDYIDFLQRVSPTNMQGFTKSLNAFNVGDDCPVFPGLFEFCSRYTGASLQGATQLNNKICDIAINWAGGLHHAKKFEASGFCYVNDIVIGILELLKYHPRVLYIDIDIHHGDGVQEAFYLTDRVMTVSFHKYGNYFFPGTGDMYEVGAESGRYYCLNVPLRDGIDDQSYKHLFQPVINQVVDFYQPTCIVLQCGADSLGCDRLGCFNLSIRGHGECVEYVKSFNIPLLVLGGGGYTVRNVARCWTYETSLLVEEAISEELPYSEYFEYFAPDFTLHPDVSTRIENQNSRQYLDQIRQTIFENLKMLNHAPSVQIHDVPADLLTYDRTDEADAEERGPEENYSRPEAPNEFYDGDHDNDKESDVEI
Histone deacetylase 2, sequence (Q92769 whole entry): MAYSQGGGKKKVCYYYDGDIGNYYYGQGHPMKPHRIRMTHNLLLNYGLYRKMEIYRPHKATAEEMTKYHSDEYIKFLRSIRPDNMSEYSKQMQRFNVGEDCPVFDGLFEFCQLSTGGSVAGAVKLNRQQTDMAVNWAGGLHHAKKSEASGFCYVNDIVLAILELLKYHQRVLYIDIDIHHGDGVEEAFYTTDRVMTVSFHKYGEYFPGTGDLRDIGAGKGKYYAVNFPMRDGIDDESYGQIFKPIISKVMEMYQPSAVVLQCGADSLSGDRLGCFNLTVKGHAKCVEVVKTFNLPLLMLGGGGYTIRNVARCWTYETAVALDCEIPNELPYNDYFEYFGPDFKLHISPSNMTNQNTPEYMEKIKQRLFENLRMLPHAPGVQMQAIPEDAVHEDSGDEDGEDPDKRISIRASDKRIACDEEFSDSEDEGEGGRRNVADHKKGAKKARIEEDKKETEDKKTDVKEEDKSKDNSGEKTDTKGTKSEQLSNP
Histone deacetylase 1, sequence (Q13547 whole entry): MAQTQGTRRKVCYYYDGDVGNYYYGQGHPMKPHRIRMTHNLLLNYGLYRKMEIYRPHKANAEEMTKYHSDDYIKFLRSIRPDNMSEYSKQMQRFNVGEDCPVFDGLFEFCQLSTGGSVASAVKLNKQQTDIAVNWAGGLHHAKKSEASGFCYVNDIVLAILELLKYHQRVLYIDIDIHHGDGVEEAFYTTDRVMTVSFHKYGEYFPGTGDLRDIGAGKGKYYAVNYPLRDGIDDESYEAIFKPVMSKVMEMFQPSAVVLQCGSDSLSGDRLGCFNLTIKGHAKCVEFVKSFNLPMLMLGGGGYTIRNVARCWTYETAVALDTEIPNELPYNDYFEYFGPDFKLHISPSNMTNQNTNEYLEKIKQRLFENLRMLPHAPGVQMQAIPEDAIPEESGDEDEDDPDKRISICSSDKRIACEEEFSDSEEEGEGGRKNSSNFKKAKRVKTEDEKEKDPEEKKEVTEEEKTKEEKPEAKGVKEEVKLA

Row | SMILES | IC50 [1] | IC50 (Histone deacetylase 3) | IC50 (Histone deacetylase 8) | IC50 (Histone deacetylase 1) | IC50 (Histone deacetylase 2) | EC50 [2] | EC50 [3]
1 | CCC(=O)CCCCC[C@H](NC(=O)c1ccon1)c1[nH]c(-c2ccc(F)cc2)nc1C#N | > 45000 nM | 12.1 nM | 16200 nM | 35.6 nM | 164 nM | 2726 nM | 558 nM
2 | CCC(=O)CCCCC[C@H](NC(=O)C12CCN(CC1)CC2)c1[nH]c(-c2ccc(F)cc2)nc1C#N | > 45000 nM | 2.4 nM | 6930 nM | 6.2 nM | 26.9 nM | 2207 nM | 1731 nM
3 | CCC(=O)CCCCCC(NC(=O)c1cncs1)c1[nH]c(-c2ccccc2)nc1C(N)=O (stereo unspecified) | 16400 nM | – | 4700 nM | 7.2 nM | 26.7 nM | 537 nM | 154 nM
4 | CCC(=O)CCCCC[C@H](NC(=O)[C@H]1CC12CCN(C)CC2)c1[nH]c(-c2ccccc2F)nc1C#N | 22500 nM | 10.7 nM | 39600 nM | 17 nM | 96 nM | 1162 nM | 566 nM
5 | CCC(=O)CCCCC[C@H](NC(=O)[C@H]1CC12CCN(C)CC2)c1[nH]c(-c2ccc(-c3cccnc3)cc2)nc1C#N | 9470 nM | 0.3 nM | 12600 nM | 0.2 nM | 1.7 nM | 55 nM | 77 nM
6 | CCC(=O)CCCCC[C@H](NC(=O)[C@H]1CC12CCN(C)CC2)c1[nH]c(-c2ccc(F)cc2)nc1C(N)=O | 17600 nM | 0.9 nM | 6800 nM | 0.6 nM | 6.3 nM | 276 nM | 166 nM
7 | CCC(=O)CCCCC[C@H](NC(=O)[C@H]1CC12CCN(C)CC2)c1[nH]c(-c2cccnc2OC)nc1C#N | 17100 nM | 34.8 nM | 38100 nM | 58.9 nM | 229 nM | 1669 nM | 2112 nM
8 | CCC(=O)CCCCC[C@H](NC(=O)C1CN(C)C1)c1[nH]c(-c2ccc(F)cc2)nc1C#N | 36900 nM | 13.8 nM | 19700 nM | 25.9 nM | 117 nM | 2071 nM | 1564 nM
9 | CCC(=O)CCCCC[C@H](NC(=O)CN(C)C)c1[nH]c(-c2ccc(F)cc2)nc1C#N | 43300 nM | 26.8 nM | 29500 nM | 47.9 nM | 219 nM | 3532 nM | 1605 nM
10 | CCC(=O)CCCCC[C@H](NC(=O)[C@H]1CC12CCN(CC)CC2)c1[nH]c(-c2ccc(F)cc2)nc1C#N | 23600 nM | 1.8 nM | 9370 nM | 2.8 nM | 11.7 nM | 259 nM | 161 nM
11 | CCC(=O)CCCCC[C@H](NC(=O)[C@H]1CC12CCN(C)CC2)c1[nH]c(-c2ccc3nc(C)ccc3c2)nc1C#N | 6300 nM | 0.2 nM | 9830 nM | 0.3 nM | 1.5 nM | 97 nM | 105 nM
